According to ChEMBL document CHEMBL5724801, “EUbOPEN Chemogenomics Library - Multiplex” (2024):
Several values for one entry are separate records, joined by “and”; a condition that tells them apart may be missing. Equal entries are not always repeated.

Legend:
U2OS = experiment: Multiplex assay against U2OS; type: toxicity, cell-based; conditions: human
Method in brief: (§1)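 Cells stained live at seeding with Hoechst33342, BioTracker Green Microtubule Cytoskeleton Dye, MitoTracker Red and Annexin V Alexa Fluor 680 were imaged on a CQ1 microscope at 37°C and 5% CO2 after compound addition. Their classification by CellPathfinder machine-learning gating ran from Hoechst high-intensity objects versus normal cells, to healthy, pyknosed or fragmented nuclei among normal cells, to mitotic or apoptotic among pyknosed cells. Tubulin, mitochondrial-mass and membrane-permeability phenotypes are per cents of healthy-nucleus cells.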

HEK-293T = experiment: Multiplex assay against HEK293T; type: toxicity, cell-based; conditions: human; method in brief: as §1
[1] = 24 h, 10 µM, compound concentration 10 uM
[2] = 48 h, 1 µM, compound concentration 1 uM
[3] = 48 h, 10 µM, compound concentration 10 uM
[4] = 12 h, 1 µM, compound concentration 1 uM
[5] = 12 h, 10 µM, compound concentration 10 uM
[6] = 24 h, 1 µM, compound concentration 1 uM

Cc1ccc(-c2ccc(F)cc2COc2ccc(CCC(=O)O)cc2)cc1
Population Normal (%) (U2OS; [1]): 98% and 97% | Total Cell Count (U2OS; [1]): 295 and 160 | Population Apoptotic (%) (U2OS; [2]): 89% and 95% | Population Fragmented Nuclei (%) (U2OS; [2]): 17% and 15% | Population Healthy Nuclei (%) (U2OS; [2]): 74% and 75% | Population Hoechst High Intensity Objects (%) (U2OS; [2]): 2% | Population Mitochondria Different-Phenotype (%) (U2OS; [2]): 2% | Population Mitotic Cells (%) (U2OS; [2]): 10% and 5% | Population Normal (%) (U2OS; [2]): 97% | Total Cell Count (U2OS; [2]): 487 and 242 | Population Apoptotic (%) (U2OS; [3]): 87% and 88% | Population Fragmented Nuclei (%) (U2OS; [3]): 21% and 16% | Population Healthy Nuclei (%) (U2OS; [3]): 70% and 72% | Population Hoechst High Intensity Objects (%) (U2OS; [3]): 2% and 1% | Population Mitochondria Different-Phenotype (%) (U2OS; [3]): 3% | Population Mitotic Cells (%) (U2OS; [3]): 12% and 11% | Population Normal (%) (U2OS; [3]): 97% and 98% | Total Cell Count (U2OS; [3]): 421 and 236 | Population Apoptotic (%) (HEK-293T; [4]): 42% and 33% | Population Fragmented Nuclei (%) (HEK-293T; [4]): 6% | Population Healthy Nuclei (%) (HEK-293T; [4]): 82% and 77% | Population Hoechst High Intensity Objects (%) (HEK-293T; [4]): 9% | Population Mitochondria Different-Phenotype (%) (HEK-293T; [4]): 36% and 50% | Population Mitotic Cells (%) (HEK-293T; [4]): 57% and 66% | Population Normal (%) (HEK-293T; [4]): 90% | Population Pyknosed Nuclei (%) (HEK-293T; [4]): 15% | Population Tubulin-Different-Phenotype (%) (HEK-293T; [4]): 18% | Total Cell Count (HEK-293T; [4]): 465 and 324 | Population Apoptotic (%) (HEK-293T; [5]): 32% and 42% | Population Fragmented Nuclei (%) (HEK-293T; [5]): 10% and 7% | Population Healthy Nuclei (%) (HEK-293T; [5]): 79% and 83% | Population Hoechst High Intensity Objects (%) (HEK-293T; [5]): 7% and 6% | Population Mitochondria Different-Phenotype (%) (HEK-293T; [5]): 46% and 58% | Population Mitotic Cells (%) (HEK-293T; [5]): 67% and 57% | Population Normal (%) (HEK-293T; [5]): 92% and 93% | Population Pyknosed Nuclei (%) (HEK-293T; [5]): 10% and 9% | Population Tubulin-Different-Phenotype (%) (HEK-293T; [5]): 33% and 15% | Total Cell Count (HEK-293T; [5]): 329 and 396 | Population Fragmented Nuclei (%) (HEK-293T; [6]): 10% and 9% | Population Healthy Nuclei (%) (HEK-293T; [6]): 82% and 80% | Population Hoechst High Intensity Objects (%) (HEK-293T; [6]): 3% and 7% | Population Mitochondria Different-Phenotype (%) (HEK-293T; [6]): 16% and 33% | Population Mitotic Cells (%) (HEK-293T; [6]): 84% and 47% | Population Normal (%) (HEK-293T; [6]): 96% and 92% | Population Pyknosed Nuclei (%) (HEK-293T; [6]): 7% and 9% | Population Tubulin-Different-Phenotype (%) (HEK-293T; [6]): 10% and 13% | Total Cell Count (HEK-293T; [6]): 688 and 445 | Population Apoptotic (%) (HEK-293T; [1]): 36% and 51% | Population Fragmented Nuclei (%) (HEK-293T; [1]): 11% and 6% | Population Healthy Nuclei (%) (HEK-293T; [1]): 76% and 87% | Population Hoechst High Intensity Objects (%) (HEK-293T; [1]): 3% | Population Mitochondria Different-Phenotype (%) (HEK-293T; [1]): 30% and 37% | Population Mitotic Cells (%) (HEK-293T; [1]): 63% and 48% | Population Normal (%) (HEK-293T; [1]): 94% and 96% | Population Pyknosed Nuclei (%) (HEK-293T; [1]): 6% | Population Tubulin-Different-Phenotype (%) (HEK-293T; [1]): 18% and 13% | Total Cell Count (HEK-293T; [1]): 397 and 461 | Population Apoptotic (%) (HEK-293T; [2]): 17% and 36% | Population Fragmented Nuclei (%) (HEK-293T; [2]): 15% and 14% | Population Healthy Nuclei (%) (HEK-293T; [2]): 79% and 77% | Population Hoechst High Intensity Objects (%) (HEK-293T; [2]): 1% and 2% | Population Mitochondria Different-Phenotype (%) (HEK-293T; [2]): 7% and 18% | Population Mitotic Cells (%) (HEK-293T; [2]): 82% and 63% | Population Normal (%) (HEK-293T; [2]): 98% and 97% | Population Pyknosed Nuclei (%) (HEK-293T; [2]): 5% | Population Tubulin-Different-Phenotype (%) (HEK-293T; [2]): 8% and 9% | Total Cell Count (HEK-293T; [2]): 1149 and 631 | Population Apoptotic (%) (HEK-293T; [3]): 24% and 31% | Population Fragmented Nuclei (%) (HEK-293T; [3]): 12% and 15% | Population Healthy Nuclei (%) (HEK-293T; [3]): 78% and 79% | Population Hoechst High Intensity Objects (%) (HEK-293T; [3]): 2% and 4% | Population Mitochondria Different-Phenotype (%) (HEK-293T; [3]): 17% and 16% | Population Mitotic Cells (%) (HEK-293T; [3]): 75% and 68% | Population Normal (%) (HEK-293T; [3]): 97% and 95% | Population Pyknosed Nuclei (%) (HEK-293T; [3]): 5% | Population Tubulin-Different-Phenotype (%) (HEK-293T; [3]): 9% and 8% | Total Cell Count (HEK-293T; [3]): 713 and 702
